Source: ChEMBL document CHEMBL4414599, “Selective Phenylimidazole-Based Inhibitors of the Mycobacterium tuberculosis Proteasome” (J Med Chem, 2019)

Tests used:
[1] = molecular target: T1, Proteasome subunit beta type-8 (Homo sapiens, UniProt P28062); test: Inhibition of human 20S proteasome subunit beta-5i using Ac-ANW-AMC as substrate and measured every 30 secs for 30 mins by microtiter plate assay; conditions: for inhibition (INH): human, 0.5 h
T1 sequence (P28062 whole entry): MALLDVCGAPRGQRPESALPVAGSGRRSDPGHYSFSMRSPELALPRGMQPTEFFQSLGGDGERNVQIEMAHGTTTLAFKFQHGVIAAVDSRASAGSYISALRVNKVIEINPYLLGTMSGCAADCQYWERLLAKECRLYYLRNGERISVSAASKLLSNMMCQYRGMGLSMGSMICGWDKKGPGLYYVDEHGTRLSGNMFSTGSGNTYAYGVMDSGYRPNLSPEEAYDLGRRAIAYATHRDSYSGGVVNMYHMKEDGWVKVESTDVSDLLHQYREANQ
In short: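 Human immunoproteasome (i-20S) run in HEPES pH 7.5 buffer with EDTA and BSA, substrate Ac-ANW-AMC at 15 µM, 25 °C. Inhibitor given as a three-fold dilution series, DMSO under 0.5% final. Fluorescence 340/460 nm followed every 30 s for 30 min. IC50 fitted from rates against log inhibitor concentration; triplicate, at least three independent experiments.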

[2] = molecular target: T2, Proteasome Macropain subunit MB1 (Homo sapiens, UniProt P28074); test: Inhibition of human 20S proteasome beta-5c subunit using Suc-LLVY-AMC as substrate and measured every 30 secs for 30 mins by microtiter plate assay; conditions: for inhibition (INH): human, 0.5 h
T2 sequence (P28074 whole entry): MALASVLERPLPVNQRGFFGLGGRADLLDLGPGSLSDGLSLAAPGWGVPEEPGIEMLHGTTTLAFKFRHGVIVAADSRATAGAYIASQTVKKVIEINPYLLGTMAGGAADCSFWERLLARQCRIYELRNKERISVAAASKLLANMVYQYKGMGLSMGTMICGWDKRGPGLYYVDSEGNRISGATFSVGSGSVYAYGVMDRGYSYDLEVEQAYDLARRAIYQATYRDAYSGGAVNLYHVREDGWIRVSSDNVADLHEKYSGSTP
In short: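 Human constitutive 20S, purchased, 0.8 nM in the enzyme solution. Buffer: 20 mM HEPES pH 7.5, 0.5 mM EDTA, 0.1 mg/mL BSA, 0.02% SDS. Suc-LLVY-AMC at 25 µM final, 25 °C, three-fold inhibitor dilutions. Fluorescence 340/460 nm read every 30 s for 30 min. IC50 from a log-concentration rate fit against negative and positive controls; triplicate, at least three independent experiments.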

[3] = Solubility of the compound; assay type: physicochemical

Cc1cc(C(=O)N[C@@H](CC(=O)N2CCCC[C@@H]2C)C(=O)N[C@@H](C)C(=O)NCc2ccc(F)cc2F)no1
IC50 [1]: 0.026 µM
inhibition (INH) [1]: Dose-dependent effect
IC50 [2]: 1.41 µM
inhibition (INH) [2]: Dose-dependent effect
solubility [3]: Soluble

COc1ccccc1CNC(=O)[C@H](C)NC(=O)[C@H](CC(=O)N1CCC[C@@H]1c1ccccc1)NC(=O)c1cc(C)on1
IC50 [1]: > 100 µM
inhibition (INH) [1]: Dose-dependent effect
IC50 [2]: > 100 µM
inhibition (INH) [2]: Dose-dependent effect

Cc1cc(C(=O)N[C@@H](CC(=O)N2CCC[C@@H]2c2ccccc2)C(=O)N[C@@H](C)C(=O)NCc2c(F)cccc2F)no1
IC50 [1]: 20.1 µM
inhibition (INH) [1]: Dose-dependent effect
IC50 [2]: > 100 µM
inhibition (INH) [2]: Dose-dependent effect

Cc1cc(C(=O)N[C@@H](CC(=O)N2CCC[C@@H]2c2ccccc2)C(=O)N[C@@H](C)C(=O)NCc2ccc(F)cc2F)no1
IC50 [1]: 7.89 µM
inhibition (INH) [1]: Dose-dependent effect
IC50 [2]: > 100 µM
inhibition (INH) [2]: Dose-dependent effect

Cc1cc(C(=O)N[C@@H](CC(=O)N2CCC[C@@H]2c2ccccc2)C(=O)N[C@@H](C)c2ncc(-c3ccccc3F)[nH]2)no1
IC50 [1]: > 100 µM
IC50 [2]: > 100 µM

Cc1cc(C(=O)N[C@@H](CC(=O)N2CCC[C@@H]2c2ccccc2)C(=O)N[C@@H](C)c2ncc(-c3ccccc3)[nH]2)no1
IC50 [1]: > 100 µM
IC50 [2]: > 100 µM

Cc1cc(C(=O)N[C@@H](CC(=O)N2CCC[C@@H]2c2ccccc2)C(=O)N[C@@H](C)c2ncc(-c3ccc(F)cc3F)[nH]2)no1
IC50 [1]: > 100 µM
IC50 [2]: > 100 µM
